The test system of this data set is MS2 coat protein. Description: apparent Kd, MS2 coat protein; higher = weaker binding; RNA-MaP array; FMN 200 µM where present. The essentials: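 In 100 mM Tris-HCl pH 7.5, 80 mM KCl, 4 mM MgCl2, BSA, DTT, yeast tRNA and Tween-20, SNAP-549-labelled MS2 coat protein was titrated from 0.7 or 1.5 nM, doubling to 3 µM, over designs transcribed by stalled E. coli RNA polymerase on Illumina sequencing-chip clusters. This was done first without ligand, then with ligand held constant. After green signal was normalised to red-channel RNA signal and control-cluster median Fmax, the apparent Kd was taken as the median of filtered per-cluster binding-curve fits.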

Where [1] appears, read: designed as: ON switch for flavin mononucleotide, no ligand.
The mark [2] stands for this setting: ligand present: flavin mononucleotide, designed as: ON switch for flavin mononucleotide.
Where [3] appears, read: designed as: OFF switch for flavin mononucleotide, no ligand.
Where [4] appears, read: ligand present: flavin mononucleotide, designed as: OFF switch for flavin mononucleotide.

One may read the apparent Kd as the concentration giving half-maximal binding under the conditions of the assay.

As to “UCCAAACCGUAGAAGGGUGACAUGAGGAUCACCCAUGUGCAGCAGCCGUGAACGGCCAUGCUGCCACAGGAUAUACGGAGGAGU”, the “apparent Kd” value was 28.9 nM under setting [1] and 67.3 nM under setting [2].
With “ACAUGAUCAGGAUAUACAUGAGGAUCACCCAUGUUUAUCAGGGAAAAACCUUCUACAUGUAGAAGGGAUCUUGU”, the “apparent Kd” value reads like this: under setting [3], 14.9 nM; under setting [4], 14.2 nM.
In the case of “GCAUGCAUAGCGAUAUGAUCGAGAGAUCAUGUCGCUAAAUUUAGAAGGACAUGAGGAUCACCCAUGUAGGAUAUGGGAGCAUGC”, the “apparent Kd” value is, setting by setting: under setting [1], 11.7 nM; under setting [2], 7.72 nM.
As for “AUAAGUCGAGGAUAUACGGGAUGCUAGCGAAAGCUAGCAUAACAUGAGGAUCACCCAUGUAGAAGGCGACAAUA”, the “apparent Kd” value reads like this: under setting [3], 56.2 nM; under setting [4], 104 nM.
Turning to “ACAUGUUUUACAGGAUAUGUUAUACAAUAAACAAUCAGUUAUUAUGAUUUUACAGAAGGGUAUACAUGAGGAUCACCCAUGUUA”, the “apparent Kd” value is, setting by setting: under setting [3], 23 nM; under setting [4], 19.1 nM.
With “GAGGACUGAAUAAUAAGUAGAAAUACAUGAGGAUCACCCAUGUAGGAUAUCGUCAGGAAUACUGACGAGAAGGACAUACAGUCC”, the “apparent Kd” value turned out to be 14.1 nM under setting [3] and 18.1 nM under setting [4].
Turning to “UUGUUAUAUGUAGGAUAUGCAUAUUAUUAUUAUGCAGAAGGACAUGAGGAUCACCCAUGUGUAUUAUUAUUAUAUAUUAUAUAU”, the “apparent Kd” value under setting [3] stood at 23.2 nM and the “apparent Kd” value under setting [4] was determined as 33.2 nM.
For “UAUAUGUCAGGAUAUUAGUUGAGGUGGAAUUUAGCCUCUGCUGAGAAGGGACAUGAGGAUCACCCAUGUUCCUC”, in that order: 21.9 nM and 200 nM.
With “UUUGAGUUCCGAGACCGCGGGUUCACAGAAGGCAUUAUUACAUGAGGAUCACCCAUGUGGGUACAUGAGGAUAUGUGAUAUGCG”, the “apparent Kd” value was determined as 20.5 nM under setting [1] and 6.99 nM under setting [2].
For “UCAUUUAUUACAGGAUAUGUUAGUAUACAGUUGUUUGGUUAUUACAUAUUAACAGAAGGGUAGAACAUGAGGAUCACCCAUGUA”, in that order: 95.7 nM and 52.3 nM.
As for “AACAGCUCGUCAGGAUAUAUUUUCUAAUUAUGUAUUUAUGUACAUGAGGAUCACCCAUGUUGUUAGUAGAAGGGACGAGCUGAA”, the “apparent Kd” value reads like this: under setting [3], 11.7 nM; under setting [4], 12.1 nM.
For “AGUAUGAGAGGAUAUACGAAUAAACAUGGAAACAUGAUGGGACAUGAGGAUCACCCAUGUAGAAGGCUCGUACA”, in that order: 118 nM and 358 nM.
For “CAAAUUGCAGGAUAUACUGGGCCAGAGCCAUCGUGUAUUCCACAUGAGGAUCACCCAUGUAGAAGGGCACGUAC”, in that order: 27.2 nM and 99.1 nM.
Regarding “GCAGCACUGUUUUACAUGAGGAUCACCCAUGUCGAUUGUUAUGAGGAUAUGCAUCGUAUGAAGAUGCAGAAGGCAUUGUGCUGC”, the “apparent Kd” value is 8.32 nM under setting [1] and 5.48 nM under setting [2].
Take “GGGUACAUCGGAGGAUAUCAUGUAAAUACAUGAGGAUCACCCAUGUGGAUGGAGACAUCGGAGAUUGAGAAGGCCGAUGUACCG”: the “apparent Kd” value reads like this: under setting [1], 10.9 nM; under setting [2], 5.56 nM.
Regarding “GUAGAGUAAGGAUAUAGUGAAUAGGAUAGAAUGGUUAGAAACUAGAAGGUACAUGAGGAUCACCCAUGUAAUGU”, the “apparent Kd” value reads like this: under setting [3], 23.6 nM; under setting [4], 21.2 nM.
Take “UUCGCUAAGGUGUAGCGAGACUUGCAAGAAGGGUGAAGAACAUGAGGAUCACCCAUGUAAUCCUUACAGGAUAUUGCUUGACGA”: the “apparent Kd” value reads like this: under setting [1], 273 nM; under setting [2], 33.1 nM.
Turning to “ACCCGGGCUAACAUGAGGAUCACCCAUGUGUUAUACUUAAUAUAGGAUAUGUUUAUACUUUUUGGGCAGAAGGAUGGCCCGGGU”, the “apparent Kd” value runs as follows: under setting [1], 80.1 nM; under setting [2], 62.5 nM.
On to “GUGUGCUGAGGAUAUACAGAGGAAGAUAAGAUAAGAUAAUGACAUGAGGAUCACCCAUGUAGAAGGCAGAGUGU”, for which the “apparent Kd” value is 29.7 nM under setting [3] and 42.4 nM under setting [4].
For “UUCGUGCAGCUUUGCUGUACGCGUACAUGAGGAUCACCCAUGUAGGAUAUGGUACGCGUUGCGUGCUAGAAGGAUAUGGAGAGG”, in that order: 18.4 nM and 22.9 nM.
For “UUUUAACAUGAGGAUCACCCAUGUGAGGAUAUCGAAAUUUAUAUUUAUAUUUAUAUAUCGAGAAGGCACAUUUU”, in that order: 128 nM and 127 nM.
On to “AGCAUGUGAGGAUAUGUGACCCUCGUCCGAAGGAUGAGGGAAUAGAAGGCACAUGAGGAUCACCCAUGUGAUGA”, for which the “apparent Kd” value reads like this: under setting [3], 54.1 nM; under setting [4], 156 nM.
For “AGUUUUGUACAUGAGGAUCACCCAUGUUAAUAUGUGGUAGUCAGAAGGCAUUGUUAGAGUUUAAAUGAGGAUAUGAAUAUUCAG”, the “apparent Kd” value by setting is: under setting [1], 72.8 nM; under setting [2], 33 nM.
In the case of “UGAGCGCACGAGAAGGGCGGGUUCACGGGCUCCUGACGAGACAUGAGGAUCACCCAUGUAACCACGCAGGAUAUCGACCGGAUC”, the “apparent Kd” value was found to be 20.9 nM under setting [3] and 141 nM under setting [4].
On to “AUCAGCUCGUCAGGAUAUACGUCACUGCGUCAGCAGUCUGGUAAGAUCACAUGAGGAUCACCCAUGUAGAAGGGACGAGCUGAU”, for which the “apparent Kd” value under setting [3] is 19.1 nM and the “apparent Kd” value under setting [4] came to 288 nM.
With “AAUAACAGAGGAUAUACUAUUUUAUGUGUUUGUUAUUUUGAACAUGAGGAUCACCCAUGUAGAAGGCUGAUUAA”, the “apparent Kd” value runs as follows: under setting [3], 44.4 nM; under setting [4], 43.9 nM.
For “CCGGCAUAGGAGGAUAUAGGAGUCGAUAGACACCUAGAAGGCCUGACAUGAGGAUCACCCAUGUGUCCUACCGG”, in that order: 14.1 nM and 23.2 nM.
As to “CGAUAGGACAGAGGAUAUACACAUGAGGAUCACCCAUGUGAUUACAACGCUUAAGCUUCAAACAUGUAGAAGGCUGUCCUAUCG”, the “apparent Kd” value runs as follows: under setting [3], 10.8 nM; under setting [4], 19.4 nM.
As for “CAGGUAGACUGAGGAUAUACAAGACUUAGUCUAUCUAGGUCAAAAUCCACAUGAGGAUCACCCAUGUAGAAGGCAGUCUGCCUG”, the “apparent Kd” value by setting is: under setting [3], 17.6 nM; under setting [4], 46.8 nM.
For “AAGGAUCGAGGAUAUACAUAGAUACAGAUACAUGUAGACGUACAUGAGGAUCACCCAUGUAGAAGGCGAUUAUA”, in that order: 72.6 nM and 220 nM.
For “AGUGCCUCGAGAGGAUAUACAUGAGGAUCACCCAUGUAAGUAGAGGUGGAAACACCUCUACAAAUGUAGAAGGCUCGAGGCACA”, the “apparent Kd” value is, setting by setting: under setting [3], 18 nM; under setting [4], 52.2 nM.
For “GGUCGUCAAGUCAGGAUAUCGUUUGGUCGGUGUGGCGAGAAGGGACAUGAGGAUCACCCAUGUCGUCUCAUCAG”, in that order: 27 nM and 29.9 nM.
With “ACAUGAGGAUCACCCAUGUGUGCAUAGGAUAUUGAGGAUUUGGGAUGUUUUUUUGGAUUUGCCCACAAGAAGGAUGAAAGUGUU”, the “apparent Kd” value under setting [1] was found to be 12.8 nM and the “apparent Kd” value under setting [2] was determined as 11.3 nM.
In the case of “UAAGCGUAUGUUAGGAUAUGCUGGUCCUUGGAUCAGCAGAAGGAACAUGAGGAUCACCCAUGUAGAAUCGUUUA”, the “apparent Kd” value by setting is: under setting [3], 18.3 nM; under setting [4], 40.2 nM.
Take “GUCAGCUCGUGAGGAUAUACAACACUGCUUCGGCAGUGUAUUAAGAUCACAUGAGGAUCACCCAUGUAGAAGGCACGAGCUGAC”: the “apparent Kd” value runs as follows: under setting [3], 12.9 nM; under setting [4], 251 nM.
For “AGAUGACAAAGUCAUCUCGCUUUGACAUGAGGAUCACCCAUGUAGGAUAUAUUACUCAAAGAGUAAUAGAAGGACAUGUGUCUG”, in that order: 49 nM and 155 nM.
For “CCACUCUAUGCAGGAUAUCGAGCCUGGGCCUUAUUUUUUGUAAACAUGAGGAUCACCCAUGUCUUCGAGAAGGGCAUAACAACG”, in that order: 178 nM and 241 nM.
As for “UUUAUGGGACAGAAGGGCAAUUUCUUUAAUUAUUAUUUAAAACAUCAUUGCAGGAUAUGUAUAACAUGAGGAUCACCCAUGUAC”, the “apparent Kd” value by setting is: under setting [1], 36.2 nM; under setting [2], 12.2 nM.
For the sequence “CAGGUAGCUACAGGAUAUACACGUCUGGAUAAACCAGACGAAUACCUUACAUGAGGAUCACCCAUGUAGAAGGGUAGCUGCCUG”, the “apparent Kd” value under setting [3] was found to be 16.9 nM and the “apparent Kd” value under setting [4] was determined as 19.8 nM.
For “UAUAUAAUUAAGAGCUGGAAAACAACAUGAGGAUCACCCAUGUAGGAUAUCAGCACGAUAAGUGCUGAGAAGGACUACCAGCUC”, in that order: 14 nM and 16.8 nM.
As to “UGGGUUUGUAGUUACAUCCCUACACAGGAUAUGGGUAGUUACAUGAGGAUCACCCAUGUUCGAACUCAGAAGGGUGGAUCGUUG”, the “apparent Kd” value by setting is: under setting [1], 85.3 nM; under setting [2], 11.3 nM.
Turning to “GGAUAGGACAGAGGAUAUCCGUGCUAGAGAUACUAGCAAAAUUUCCUCACAUGAGGAUCACCCAUGUAGAAGGCUGUCCUAUCG”, the “apparent Kd” value runs as follows: under setting [3], 5.98 nM; under setting [4], 11.7 nM.
For the sequence “AACAAUCACAUAGGAUAUAGAAUAUUAUAUUUUUACAUGAGGAUCACCCAUGUUUUAUUGGGAUUCUAGAAGGAUGAGUAAUAA”, the “apparent Kd” value is, setting by setting: under setting [1], 162 nM; under setting [2], 90.8 nM.
Consider “CGCAUGCGUAGAAUUAGUUGCUGACAGGAUAUGACAUGAGGAUCACCCAUGUGAUUUAAGAAGAGUCAGAAGGGUCACGAUGCG”, for which the “apparent Kd” value under setting [3] was 10.7 nM and the “apparent Kd” value under setting [4] came out at 15.1 nM.
As for “ACAUGAGGAUCACCCAUGUAGAAUGAAGAAGGAUGUUACUUGAGACUCACCCAUGUACAUAGGACAUAGGAUAUUCUAAUAAUU”, the “apparent Kd” value reads like this: under setting [1], 10.1 nM; under setting [2], 7.83 nM.
For “AAGGGAUGAGCGUAGGAUAUAGGAGAAGUGACAUGAGGAUCACCCAUGUAAAAGGAGGGAUGAGACUAGAAGGACGAGGUAGGAG”, in that order: 107 nM and 125 nM.
Turning to “ACUUAAAUACCCAAAAGUCGGGCGGAGGAUAUGGAGCUUCCACCACAUGAGGAUCACCCAUGUCUUCAGAAGGCCGCCCUUGGG”, the “apparent Kd” value worked out at 89.6 nM under setting [1] and 8.79 nM under setting [2].
For “ACCCGCAGCCGUCAGGAUAUGUUCGCGUCAACAUGAGGAUCACCCAUGUGUGACAAGAAGUACACGCAGAAGGGAUCAAUGCGGG”, in that order: 16.4 nM and 18.3 nM.
